Assay results reported in ChEMBL document CHEMBL3808312, “Bioactive Constituents of Glycyrrhiza uralensis (Licorice): Discovery of the Effective Components of a Traditional Herbal Medicine” (J Nat Prod, 2016).
Active and inactive are the calls of the source. The rule behind the calls is not given here.

Key:
Mus musculus [1] = test: (§1) Hepatoprotective activity in C57BL/6J mouse assessed as attenuation of CCL4-mediated GSH level depletion measured as GSH level […] of protein at 10 mg/kg, ip administered qd for 3 days followed by CCL4 addition at 3 hrs post last dose measured after 24 hrs by GSH/GSSG assay (reference value: 0.86 +/- 0.38 nmol); type: functional
How it was run: (§2)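 Seven-week-old male C57BL/6J mice, n = 10/group, given compound in corn oil (0.5 or 1 mg/mL) at 5 or 10 mg/kg ip once daily for 3 days. CCl4 at 200 μL/kg ip (2% v/v in corn oil) given 3 h after the last dose. Sacrifice at 24 h. Serum ALT/AST measured; liver GSH by GSH/GSSG kit normalized to BCA protein; left lobe H&E stained and scored blind at 4× and 20×.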

[2] = biological target: T1, Nuclear factor erythroid 2-related factor 2 (Homo sapiens) (UniProt Q16236); test: Activation of NRF2 transcription in human HepG2C8 cells after 6 hrs by luciferase reporter gene assay; type: cell-based
T1 sequence (whole entry): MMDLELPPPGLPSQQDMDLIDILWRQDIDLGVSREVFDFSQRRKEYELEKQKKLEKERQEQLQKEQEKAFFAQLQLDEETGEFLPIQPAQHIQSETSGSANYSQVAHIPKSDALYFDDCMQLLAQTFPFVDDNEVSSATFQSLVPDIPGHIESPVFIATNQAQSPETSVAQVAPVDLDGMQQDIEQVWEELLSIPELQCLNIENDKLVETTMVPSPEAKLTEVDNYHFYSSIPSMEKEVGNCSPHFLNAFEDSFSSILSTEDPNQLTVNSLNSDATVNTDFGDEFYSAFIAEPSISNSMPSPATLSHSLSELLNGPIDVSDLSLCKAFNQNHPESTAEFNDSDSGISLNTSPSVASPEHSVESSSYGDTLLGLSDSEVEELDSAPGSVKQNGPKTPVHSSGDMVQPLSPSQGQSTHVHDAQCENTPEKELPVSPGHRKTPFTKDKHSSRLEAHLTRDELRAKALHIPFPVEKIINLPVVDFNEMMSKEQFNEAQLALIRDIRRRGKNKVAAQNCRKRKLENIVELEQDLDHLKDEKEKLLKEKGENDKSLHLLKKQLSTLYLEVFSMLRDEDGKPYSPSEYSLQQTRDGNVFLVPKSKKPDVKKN
How it was run: (§3)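 Luciferase reporter in HepG2C8 cells, which are HepG2 stably transfected with an Nrf2 luciferase reporter and grown in MEM. Screened at 10 μM, with dose-response over 2.5−40 μM. Activity expressed as fold of control. tBHQ positive control.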

HepG2 = test: Toxicity in human HepG2 cells at 20 to 40 uM; type: cell-based; details: hepg2, 40 µM
[3] = biological target: T1, Nuclear factor erythroid 2-related factor 2 (Homo sapiens); test: Activation of NRF2 in human HepG2 cells assessed as upregulation of HO-1 level by Western blot analysis; type: cell-based
How it was run: (§4)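 HepG2 cells treated with or without compound. HO-1 and NQO1 transcripts measured by RT-PCR after total RNA extraction and reverse transcription, amplified against β-actin with human primers. For protein, 20 μg lysate (RIPA) separated on 10% SDS-PAGE, blotted to PVDF, probed with antibodies to Nrf2, HO-1, NQO-1 and β-actin, and detected by ECL.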

Mus musculus [4] = test: as §1, with “5” for “10”; type: functional; how it was run: as §2
[5] = biological target: T1, Nuclear factor erythroid 2-related factor 2 (Homo sapiens); test: Activation of NRF2 in human HepG2 cells assessed as induction of HO-1 transcription by RT-PCR analysis; type: cell-based; how it was run: as §4
Mus musculus [6] = test: In vivo NRF2 activation in ip dosed C57BL/6J mouse assessed as increase in liver transcription of HO-1 administered as qd for 3 days measured 3 hrs post last dose by qRT-PCR analysis; type: functional, organism-based
How it was run: (§5)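 Male C57BL/6J mice given compound in corn oil at 5 or 10 mg/kg ip for three consecutive days; controls received corn oil. Liver harvested 3 h after final dose. HO-1 and NQO-1 mRNA measured by qRT-PCR with mouse primers. Nrf2 and HO-1 protein measured by Western blot (20 μg, 10% SDS-PAGE, ECL).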

[7] = biological target: T1, Nuclear factor erythroid 2-related factor 2 (Homo sapiens); test: Activation of NRF2 in human HepG2 cells assessed as induction of NQO-1 transcription by RT-PCR analysis; type: cell-based; how it was run: as §4
Mus musculus [8] = test: Hepatoprotective activity in C57BL/6J mouse assessed as prevention of CCL4-induced severe hepatic lesions at 5 mg/kg, ip administered qd for 3 days followed by CCL4 addition at 3 hrs post last dose measured after 24 hrs by hematoxylin-eosin staining; type: functional, organism-based; how it was run: as §2
[9] = biological target: T1, Nuclear factor erythroid 2-related factor 2 (Homo sapiens); test: Activation of NRF2 transcription in human HepG2C8 cells at 10 uM after 6 hrs by luciferase reporter gene assay relative to control; type: cell-based; how it was run: as §3
Mus musculus [10] = test: In vivo increase in NRF2 levels in C57BL/6J mouse liver at 5 to 10 mg/kg, ip qd administered for 3 days measured 3 hrs post last dose by Western blot analysis; type: functional, organism-based; how it was run: as §5
Mus musculus [11] = test: In vivo NRF2 activation in ip dosed C57BL/6J mouse assessed as increase in liver transcription of NQO-1 administered as qd for 3 days measured 3 hrs post last dose by qRT-PCR analysis; type: functional, organism-based; how it was run: as §5
[12] = biological target: T1, Nuclear factor erythroid 2-related factor 2 (Homo sapiens); test: Activation of NRF2 in human HepG2 cells by Western blot analysis; type: cell-based; how it was run: as §4
Influenza A virus = test: Antiviral activity against Influenza A virus A/WSN/33(H1N1) infected in MDCK cells at 100 uM preincubated with virus for 15 mins followed by cells addition measured at 36 hrs post infection; type: functional, A/WSN/1933(H1N1)
How it was run: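 MDCK canine kidney cells grown in DMEM and infected with influenza A/WSN/33 (H1N1). Compounds screened at 100 μM. Oseltamivir phosphate served as the positive control.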

[13] = biological target: T1, Nuclear factor erythroid 2-related factor 2 (Homo sapiens); test: Activation of NRF2 transcription in human HepG2C8 cells at 20 uM after 6 hrs by luciferase reporter gene assay relative to control; type: cell-based; how it was run: as §3
[14] = biological target: T1, Nuclear factor erythroid 2-related factor 2 (Homo sapiens); test: Activation of NRF2 transcription in human HepG2C8 cells at 40 uM after 6 hrs by luciferase reporter gene assay relative to control; type: cell-based; how it was run: as §3
Mus musculus [15] = test: Hepatoprotective activity in ip dosed C57BL/6J mouse assessed as reduction in CCL4-induced serum ALT level administered qd for 3 days followed by CCL4 addition at 3 hrs post last dose measured after 24 hrs; type: functional, organism-based; how it was run: as §2
[16] = biological target: T2, Tyrosinase (Homo sapiens) (UniProt P14679); test: Inhibition of tyrosinase (unknown origin) using L-tyrosine as substrate assessed as oxidation of L-tyrosine at 20 uM after 15 mins
T2 sequence (whole entry): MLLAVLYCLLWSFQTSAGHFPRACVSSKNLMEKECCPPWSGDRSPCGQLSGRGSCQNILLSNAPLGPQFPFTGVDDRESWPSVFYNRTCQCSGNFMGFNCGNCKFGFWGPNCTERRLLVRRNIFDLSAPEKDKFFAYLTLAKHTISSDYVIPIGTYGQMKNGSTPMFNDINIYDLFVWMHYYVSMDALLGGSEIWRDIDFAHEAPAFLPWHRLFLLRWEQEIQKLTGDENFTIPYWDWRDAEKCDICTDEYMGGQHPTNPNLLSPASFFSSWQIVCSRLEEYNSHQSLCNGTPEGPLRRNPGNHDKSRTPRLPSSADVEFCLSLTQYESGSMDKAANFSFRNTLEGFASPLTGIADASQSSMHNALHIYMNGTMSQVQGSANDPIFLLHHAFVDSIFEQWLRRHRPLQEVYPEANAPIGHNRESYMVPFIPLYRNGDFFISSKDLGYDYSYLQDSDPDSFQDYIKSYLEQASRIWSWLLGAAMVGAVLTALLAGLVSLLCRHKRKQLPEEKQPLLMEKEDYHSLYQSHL
How it was run: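 Tyrosinase at 333 U/mL (stock) in 45 mM sodium phosphate, pH 6.6, with 2 mM L-tyrosine (stock). Incubated 37 °C for 15 min; oxidation read at 492 nm. Screened at 20 μM; dose-response for IC50. Glyasperin C positive control.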

Mus musculus [17] = test: In vivo increase in HO-1 levels in C57BL/6J mouse liver at 5 to 10 mg/kg, ip qd administered for 3 days measured 3 hrs post last dose by Western blot analysis; type: functional, organism-based; how it was run: as §5
Mus musculus [18] = test: Hepatoprotective activity in ip dosed C57BL/6J mouse assessed as reduction in CCL4-induced serum AST level administered qd for 3 days followed by CCL4 addition at 3 hrs post last dose measured after 24 hrs; type: functional, organism-based; how it was run: as §2

## COc1cc(O)ccc1/C=C/C(=O)c1ccc(O)cc1 [ECHINATIN]
Mus musculus [1]
  Activity: 2.58 nmol
[2]
  Activity: Dose-dependent effect
HepG2
  Activity: Toxic
[3]
  Activity: Dose-dependent effect
Mus musculus [4]
  Activity: 2.42 nmol
[5]
  Activity: Dose-dependent effect
Mus musculus [6]
  Activity: Dose-dependent effect
[7]
  Activity: Dose-dependent effect
Mus musculus [8]
  Activity: Active
[9]
  fold change (FC): 5.46
Mus musculus [10]
  Activity: Active
Mus musculus [11]
  Activity: Dose-dependent effect
[12]
  Activity: Dose-dependent effect
Influenza A virus
  Activity: >30%
[13]
  fold change (FC): 6.8
[14]
  fold change (FC): 4.3
Mus musculus [15]
  Activity: Dose-dependent effect
[16]
  inhibition: Active
Mus musculus [17]
  Activity: Active
Mus musculus [18]
  Activity: Dose-dependent effect
